Reference: BindingDB's records for doi:10.1016/s0960-894x(02)00170-1 (Kingston University, 2002)

Biological target: T1, Steryl-sulfatase (Homo sapiens, UniProt P08842)
T1 sequence (P08842 whole entry): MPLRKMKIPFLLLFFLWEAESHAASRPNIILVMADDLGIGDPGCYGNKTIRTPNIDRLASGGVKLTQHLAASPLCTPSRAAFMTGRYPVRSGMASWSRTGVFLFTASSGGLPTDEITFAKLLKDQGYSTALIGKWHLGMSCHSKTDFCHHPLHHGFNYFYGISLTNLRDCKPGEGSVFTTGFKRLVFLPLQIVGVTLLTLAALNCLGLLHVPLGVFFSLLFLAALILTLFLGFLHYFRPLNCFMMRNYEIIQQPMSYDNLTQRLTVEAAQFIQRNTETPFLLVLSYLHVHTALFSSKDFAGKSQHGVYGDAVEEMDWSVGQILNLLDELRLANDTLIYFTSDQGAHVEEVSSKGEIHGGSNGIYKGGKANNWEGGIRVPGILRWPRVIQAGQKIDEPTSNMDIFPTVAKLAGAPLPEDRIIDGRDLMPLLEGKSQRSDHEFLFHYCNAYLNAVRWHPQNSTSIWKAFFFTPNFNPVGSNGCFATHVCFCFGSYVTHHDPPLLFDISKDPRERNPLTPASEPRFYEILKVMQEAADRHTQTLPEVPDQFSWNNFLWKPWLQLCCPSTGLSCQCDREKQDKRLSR
Test: Compound was evaluated for its inhibitory activity against estrone sulfatase enzyme
Summary of the method: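 They are added to tubes holding [3H]estrone sulfate (300,000 dpm) and inhibitor, which was dried from ethanol under nitrogen. Incubation runs 20 min at 37 °C and is quenched with toluene. Radioactivity in the toluene extract is counted. Triplicates are run alongside no-inhibitor controls and boiled-microsome blanks.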

Row | SMILES | IC50 [µM]
1 | CCCOC(=O)c1ccc(-c2ccc(OS(N)(=O)=O)cc2)cc1 | 3.5
2 | N#Cc1ccc(-c2ccc(OS(N)(=O)=O)cc2)cc1 | 6.7
3 | Cc1cc(=O)oc2cc(OS(N)(=O)=O)ccc12 [4-methyl-2-oxo-2H-chromen-7-yl sulfamate] | 10
4 | COC(=O)c1ccc(-c2ccc(OS(N)(=O)=O)cc2)cc1 | 5.2
5 | CCOC(=O)c1ccc(-c2ccc(OS(N)(=O)=O)cc2)cc1 | 4.2
6 | CCCCOC(=O)c1ccc(-c2ccc(OS(N)(=O)=O)cc2)cc1 | 5.8
7 | NS(=O)(=O)Oc1ccc(-c2ccccc2)cc1 [Sulfamic acid biphenyl-4-yl ester] | 76.1
